1 molecule from ChEMBL document CHEMBL3792374, “Discovery of a ring-opened derivative of 3-n-butylphthalide bearing NO/H2S-donating moieties as a potential anti-ischemic stroke agent” (Eur J Med Chem, 2016) can be followed below.

The test system of series [1] is Rattus norvegicus. Nature of the series: Antioxidant activity in Sprague-Dawley rat brain tissue model of transient middle cerebral artery occlusion stroke model assessed as increase in glutathione levels per mg of protein at 80 mg/kg […] measured 24 hrs after reperfusion by DTNB assay (reference value: 23.47 nmol). In kind it is functional.
For series [2], the system named is Rattus norvegicus. Nature of the series: Antioxidant activity in Sprague-Dawley rat brain tissue model of transient middle cerebral artery occlusion stroke model assessed as increase in glutathione peroxidase levels per mg of protein at 380 mg/kg […] measured 24 hrs after reperfusion by DTNB assay relative to control. It is filed as functional.
The nature of series [3]: Induction of nitric oxide release in potassium phosphate buffer at pH 7.4 at 0.1 mM after 30 mins by Griess assay. It is filed as physicochemical. Particulars: pH 7.4, 0.5 h, 100 µM. An outline of the steps:
(§1)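 Compound (0.1 mM) in PBS pH 7.4 containing 2% DMSO and 5.0 mM L-cysteine was held at 37 °C for 15–300 min. Samples were taken every 15 min up to 120 min, then every 30 min. Each sample was reacted with Griess reagent for 10 min at 37 °C and absorbance read at 540 nm. Nitrite was quantified from a nitrite standard curve. Means reported; intra-group variation <10%.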

A short description of series [4]: Induction of nitric oxide release in potassium phosphate buffer at pH 7.4 at 0.1 mM after 60 mins by Griess assay. The conditions noted are these: pH 7.4, 1 h, 100 µM. It is filed as physicochemical. A digest of the protocol:
as §1

A short description of series [5]: Induction of nitric oxide release in potassium phosphate buffer at pH 7.4 at 0.1 mM after 90 mins by Griess assay. It is filed as physicochemical. The conditions noted are these: pH 7.4, 1.5 h, 100 µM. A digest of the protocol: as §1
Series [6] is described as follows: Induction of nitric oxide release in potassium phosphate buffer at pH 7.4 at 0.1 mM after 105 mins by Griess assay. It is filed as physicochemical. Particulars: pH 7.4, 1.75 h, 100 µM. An outline of the steps:
as §1

Series [7] is described as follows: Induction of nitric oxide release in potassium phosphate buffer at pH 7.4 at 0.1 mM after 240 mins by Griess assay. In kind it is physicochemical. The conditions noted are these: pH 7.4, 4 h, 100 µM. An outline of the steps:
as §1

The nature of series [8]: Induction of nitric oxide release in potassium phosphate buffer at pH 7.4 at 0.1 mM after 300 mins by Griess assay. In kind it is physicochemical. The conditions noted are these: pH 7.4, 5 h, 100 µM. A digest of the protocol:
as §1

The subject of series [9] is Liver. Nature of the series: Induction of hydrogen sulfide release in rat liver homogenate at 100 uM after 90 mins by microplate reader method (reference value: 1.03 to 1.21%). In kind it is functional, tissue-based. An outline of the steps: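 Compound was incubated at 37 °C for 0–90 min with fresh rat liver homogenate. The reaction was stopped with 1% zinc acetate and 10% trichloroacetic acid. N,N-dimethyl-p-phenylenediamine sulfate in 7.2 M HCl and FeCl3 in 1.2 M HCl were added, and absorbance was read at 670 nm after 10 min. Values were calculated against an NaHS standard curve as cumulative % conversion to H2S, n = 6.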

Series [10] in a line: Antiplatelet activity in rabbit platelet-rich plasma assessed as inhibition of ADP-induced platelet aggregation at 0.1 mM preincubated for 5 mins followed by addition of ADP measured within 5 mins by Borns turbidimetric method. The conditions noted are these: Oryctolagus cuniculus. In kind it is functional. A digest of the protocol:
(§2)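 Rabbit carotid blood was citrated (3.8%, 9:1). PRP was obtained at 500 g for 10 min and PPP at 3000 g for 10 min. PRP was preincubated in duplicate for 5 min at 37 °C with 0.1 mM compound, plus carboxy-PTIO or BSS where indicated. ADP was then added and maximal light transmission recorded within 5 min, within 3 h of blood collection. Inhibition % was calculated versus control. Mean ± SD of three independent experiments.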

Series [11] can be described thus: Antiplatelet activity in rabbit platelet-rich plasma assessed as inhibition of ADP-induced platelet aggregation at 0.1 mM preincubated for 5 mins followed by addition of ADP measured within 5 mins by Borns turbidimetric method in presence of nitric oxide scavenger carboxy-PTIO. It is filed as functional. The conditions noted are these: Oryctolagus cuniculus. An outline of the steps:
as §2

A short description of series [12]: Induction of nitric oxide release in potassium phosphate buffer at pH 7.4 at 0.1 mM after 15 mins by Griess assay. It is filed as physicochemical. Particulars: pH 7.4, 0.25 h, 100 µM. A digest of the protocol:
as §1

In series [13] the test system is Rattus norvegicus. Nature of the series: Neuroprotective activity in Sprague-Dawley rat model of transient middle cerebral artery occlusion stroke model assessed as reduction in brain water content at 380 mg/kg administered via oral gavage for 7 days after ischemia onset measured 24 hrs after middle cerebral artery occlusion. The conditions noted are these: in the assay text read “before ischemia onset” for “after ischemia onset”. In kind it is functional, organism-based. An outline of the steps: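 Male SD rats were gavaged daily for 7 days, with 0.5% CMC-Na as vehicle, then underwent 2 h MCAO with reperfusion. At 24 h after reperfusion the ischemic hemisphere was weighed wet, dried at 100 °C for 24 h and reweighed. Water content was calculated as (wet − dry)/wet × 100%. Mean ± SD, n = 6, ANOVA/Tukey.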

The source made the active and inactive calls. The calls are words filed in the database; no cut-off is given here.

`CCCCC(OC(=O)CN1CCN(CCCCCOc2ccc(-c3cc(=S)ss3)cc2)CC1)c1ccccc1C(=O)Oc1ccc(/C=C/C(=O)OCCO[N+](=O)[O-])cc1OC` (racemic): the Activity was determined as 25.22 nmol in [1]; 69.26% in series [2]; 5.48 µM in series [3]; 8.03 µM in [4]; 9.14 µM in series [5]; 9.63 µM in series [6]. The Activity in series [7] turned out to be 10.35 µM; in series [8], 10.57 µM; in series [9], 4.4%; in series [12], 3.16 µM. Further, the results for the inhibition at 100 µM in series [10] and in series [11] were 41% and 29.1%, respectively. Moreover, the result in series [13] was Active.
